From ChEMBL document CHEMBL1938300 (Bioorg Med Chem, 2011)
Values after ≈ are worked out from the molar mass of the structure shown.

Tests used:
[1] = Solubility of the compound; assay type: physicochemical
[2] = tested on: Rattus norvegicus; test: AUC in Sprague-Dawley rat at 1 mg/kg, iv by HPLC; assay type: ADME, organism-based, Plasma; parameters: dose 1 mg/kg, route intravenous; conditions: in vivo
[3] = Oral bioavailability Sprague-Dawley rat at 5 mg/kg by HPLC; assay type: ADME, organism-based; conditions: in vivo
How it was run: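 Male Sprague-Dawley rats (n=3/group) given 1 mg/kg IV (DMSO/Solutol/PBS) or, after overnight fast, 5 mg/kg oral gavage in PEG400; plasma by HPLC-MS/MS; F% = dose-normalised oral AUC0-∞ divided by IV AUC0-∞, times 100.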

[4] = Volume of distribution in Sprague-Dawley rat by HPLC; assay type: ADME, organism-based; conditions: in vivo
How it was run: (§1)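 Rat IV pharmacokinetics: male Sprague-Dawley, n=3, 1 mg/kg tail-vein dose in 3% DMSO/30% Solutol/67% PBS; plasma over 0.083–6 h quantified by HPLC-MS/MS; parameters estimated per rat by non-compartmental analysis.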

[5] = Solubility of the compound at pH 7.4; assay type: physicochemical; conditions: buffer
[6] = tested on: Rattus norvegicus; test: AUC in Sprague-Dawley rat at 5 mg/kg, po by HPLC; assay type: ADME, organism-based, Plasma; parameters: dose 5 mg/kg, route oral; conditions: in vivo
[7] = Clearance in Sprague-Dawley rat by HPLC; assay type: ADME, organism-based; conditions: in vivo; how it was run: as §1
[8] = Half life in Sprague-Dawley rat liver microsomes; assay type: ADME, Microsome

| SMILES | solubility [1] [µg/mL] | AUC [2] [ng·h/mL] | bioavailability [3] [%] | Vd [4] [L/kg] | solubility [5] [µg/mL] | AUC [6] [ng·h/mL] | clearance [7] [mL/min/kg] | half-life [8] [min] |
| --- | --- | --- | --- | --- | --- | --- | --- | --- |
| CNC(=O)c1cccc(F)c1Nc1nc(Nc2ccc3c(c2)NC(=O)C(NC(=O)C(F)(F)F)CC3(C)C)ncc1Cl.O=C(O)C(F)(F)F (racemic) | 8 | 1310 | 9 | 1.2 | – | 606 | 16 | – |
| CNC(=O)c1cccc(F)c1Nc1nc(Nc2ccc3c(c2)NC(=O)C(NC(=O)CN(C)C)CC3(C)C)ncc1Cl.O=C(O)C(F)(F)F (racemic) | – | 825 | 1 | 3 | – | 61 | 32 | – |
| CNC(=O)c1cccc(F)c1Nc1nc(Nc2ccc3c(c2)NC(=O)C(NC(C)=O)CC3(C)C)ncc1Cl.O=C(O)C(F)(F)F (racemic) | – | 654 | 2 | 2 | – | 48 | 33 | – |
| CNC(=O)c1cccc(F)c1Nc1nc(Nc2ccc3c(c2)NC(=O)C(NC(=O)COC)CC3(C)C)ncc1Cl.O=C(O)C(F)(F)F (racemic) | – | 846 | 12 | 1.3 | – | 497 | 20 | – |
| CNC(=O)c1cccc(F)c1Nc1nc(Nc2ccc3c(c2)NC(=O)C(NC(=O)OC)CC3(C)C)ncc1Cl.O=C(O)C(F)(F)F (racemic) | – | 1200 | 16 | 1 | – | 987 | 15 | – |
| CNC(=O)c1cccc(F)c1Nc1nc(Nc2ccc3c(c2)NC(=O)C(NC(=O)N2CCCC2)CC3(C)C)ncc1Cl.O=C(O)C(F)(F)F (racemic; form 1) | – | 3420 | 15 | 0.8 | – | 2630 | 6 | – |

More lines, now with the values ahead:

| solubility [1] [µg/mL] | AUC [2] [ng·h/mL] | bioavailability [3] [%] | Vd [4] [L/kg] | solubility [5] [µg/mL] | AUC [6] [ng·h/mL] | clearance [7] [mL/min/kg] | half-life [8] [min] | SMILES |
| --- | --- | --- | --- | --- | --- | --- | --- | --- |
| 21 (≈ 43.5 µM) | 1060 | 1 | 0.5 | 21 (≈ 43.5 µM) | 46 | 16 | 15 | CNC(=O)c1cccc(F)c1Nc1nc(Nc2ccc3c(c2)NC(=O)CCC3(C)C)ncc1Cl |
| – | – | 0 | – | – | – | – | – | CCN1C(=O)CCC(C)(C)c2ccc(Nc3ncc(Cl)c(Nc4c(F)cccc4C(=O)NC)n3)cc21 |
| – | 3460 | 34 | 0.6 | 26 (≈ 43.7 µM) | 5850 | 5 | 21 | CNC(=O)c1cccc(F)c1Nc1nc(Nc2ccc3c(c2)NC(=O)[C@H](NC(=O)N2CCCC2)CC3(C)C)ncc1Cl |
| – | 3190 | 35 | 0.6 | – | 5550 | 5 | – | CNC(=O)c1cccc(F)c1Nc1nc(Nc2ccc3c(c2)NC(=O)[C@@H](NC(=O)N2CCCC2)CC3(C)C)ncc1Cl |
| > 120 | 787 | – | 4.6 | – | – | – | – | CNC(=O)c1cccc(F)c1Nc1nc(Nc2ccc3c(c2)NC(=O)C(N)CC3(C)C)ncc1Cl (racemic) |
| – | 2330 | 40 | 0.8 | – | 4660 | 8 | – | CNC(=O)c1cccc(F)c1Nc1nc(Nc2ccc3c(c2)NC(=O)C(NC(=O)N2CCCC2)CC3(C)C)ncc1Cl (racemic; form 2) |
